Publication PMC10240386 (Cell chemical biology, 2023)

Tests used:
human c-20S β5c = human c-20S β5c (Homo sapiens, UniProt P20618+P28074); experiment: Proteasome IC50 determination, human c-20S β5c; type: biochemical
In short: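 Human c-20S (0.2 nM) assayed in 20 mM HEPES, 0.5 mM EDTA, 0.1 mg/mL BSA, pH 7.5, with 0.02% SDS and 25 µM suc-LLVY-AMC. Pf20S (1 nM) assayed in 50 mM Tris, 5 mM MgCl2, 1 mM DTT, pH 7.4, with 12 nM PA28α, 0.5 µM WLW-VS and 25 µM suc-LLVY-AMC. Test compound given as a 3-fold series, 100–0.0017 µM final. AMC read at 360/460 nm for 1–2 h; linear velocities fitted to a dose-response equation. Run in duplicate or triplicate.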

Pf20S β5 = Pf20S β5 (Plasmodium falciparum, UniProt A0A5K1K7U1+Q8IJT1); experiment: biochemical; type: biochemical; settings: for activity against Pf20S: Pf20S β5
Dd2β5^A49S = experiment: Parasite growth inhibition assay, erythrocytic stage; type: cell-based, Plasmodium falciparum; settings: for EC50: Plasmodium falciparum, 72 h, read-out: EC50 Dd2β5^A49S; for fold more resistant / reduced potency, Dd2β5^A49S versus parental Dd2: EC50 ratio
[1] = system: DHA-resistant clones DR1, DR2, DR4 derived from Dd2; experiment: Standard 72-h in vitro assay on DHA-resistant clones; type: cell-based, Plasmodium falciparum; settings: standard 72-h assay
Dd2β6^A117D = experiment: Parasite growth inhibition assay, erythrocytic stage; type: cell-based, Plasmodium falciparum; settings: for EC50: Plasmodium falciparum, 72 h, read-out: EC50 Dd2β6^A117D; for fold more resistant / reduced potency, Dd2β6^A117D versus parental Dd2: EC50 ratio
i-20S/PA28α = experiment: Degradation of the modified β-casein by i-20S; type: biochemical, human; settings: β-casein pre-incubated with 100 μM compound, hemin and ascorbate; for degradation of β-casein by i-20S/PA28α, dialyzed set: then dialyzed; for degradation of β-casein by i-20S/PA28α, non-dialyzed control: not dialyzed
Pf Dd2^WT = experiment: Parasite growth inhibition assay, erythrocytic stage; type: cell-based, Plasmodium falciparum; settings: for EC50: Plasmodium falciparum, DD2, Erythrocyte, 72 h, read-out: EC50 Pf Dd2^WT; for inhibition of Pf growth: strain not stated in text (Figure 5A)
human i-20S β5i = human i-20S β5i (Homo sapiens, UniProt P20618+P28062); experiment: Proteasome IC50 determination, human i-20S β5i; type: biochemical
In short: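 Human i-20S (0.4 nM) assayed in 20 mM HEPES, 0.5 mM EDTA, 0.1 mg/mL BSA, pH 7.5, with 0.02% SDS and 15 µM Ac-ANW-AMC. Pf20S (1 nM) assayed in 50 mM Tris, 5 mM MgCl2, 1 mM DTT, pH 7.4, with 12 nM PA28α, 0.5 µM WLW-VS and 25 µM suc-LLVY-AMC. Test compound given as a 3-fold series, 100–0.0017 µM final. AMC read at 360/460 nm for 1–2 h; velocities fitted to a dose-response equation. Run in duplicate or triplicate.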

[2] = system: Pf strains Cam3.I^rev and Cam3.I^R539T; experiment: Extended RSA / parasite regrowth assay; type: cell-based, Plasmodium falciparum; settings: 6 h pulse as in RSA, parasitemia on day 7, ART-sensitive and ART-resistant lines
In short: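 Cultures repeatedly sorbitol-synchronized, then Percoll-sorbitol enriched for late stages, allowed 3 h reinvasion and sorbitol-treated again to give 0–3 h rings. Rings plated at 0.5% parasitemia and exposed to test compound (700 or 800 nM) for 6 h, then washed. Transferred into 3 mL culture for seven days; parasitemia scored by microscopy on day 7.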

HepG2 cells = experiment: HepG2 cell viability assay; type: cell-based; settings: Homo sapiens, HepG2, 72 h, read-out: HepG2
[3] = system: Pf Dd2 proteins and peptides; type: cell-based, Plasmodium falciparum; settings: 700 nM for 6 h, Cy3-alkyne click, in-gel fluorescence
[4] = system: P. berghei G2025^R551T (K13^R551T); experiment: Modified Peters' 4-day suppressive test for recrudescence, ART-resistant strain; type: in vivo, Swiss Webster mice; settings: ART 50 mg/kg, ATZ4 100 mg/kg i.p. day 0 to day 2
Pf20Sβ5^A49S = experiment: Blocking of MV151 labeling in parasite lysate; type: binding, Plasmodium falciparum; settings: 1 h preincubation of Dd2β5^A49S lysate
In short: (§1)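 Dd2 wild-type or mutant parasite pellets lysed on ice for 1 h in 50 mM Tris-HCl, 5 mM MgCl2, 1 mM DTT, pH 7.4, then centrifuged; protein quantified by BCA. 5–10 µg of lysate protein preincubated with test compound for 1 h at 37°C. MV151 added at 2 µM final for a further 1 h at 37°C, protected from light. Run on 12% Bis-Tris SDS-PAGE and scanned at Cy3/TAMRA (λex 532, λem 560 nm).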

Pf20Sβ6^A117D = experiment: Blocking of MV151 labeling in parasite lysate; type: binding, Plasmodium falciparum; settings: 1 h preincubation of Dd2β6^A117D lysate
In short: as §1

[5] = system: Pf20S β5 in lysate of Dd2^WT; experiment: Blocking of MV151 labeling in parasite lysate; type: binding, Plasmodium falciparum; settings: 1 h preincubation of Dd2^WT lysate
In short: as §1

P. berghei ANKA lux = experiment: In vivo efficacy in mice infected with P. berghei ANKA lux; design: species or system Swiss Webster mice; settings: 20 mg/kg i.p. once daily day 3 to day 6, luminescence on day 7; positive control

Structure (SMILES): C[C@H]1[C@@H](CC(N)=O)O[C@@H]2O[C@@]3(C)CC[C@H]4[C@H](C)CC[C@@H]1[C@@]24OO3 [ART1, 2-((3R,5aS,6R,8aS,9R,10R,12R,12aR)-3,6,9-trimethyldecahydro-12H-3,12-epoxy[1,2]dioxepino[4,3-i]isochromen-10-yl)acetamide]
- IC50 (human c-20S β5c): > 100 µM
- activity against human proteasomes (human c-20S β5c; hu c-20S): inactive
- IC50 (Pf20S β5): 9.2 µM
- EC50 (Dd2β5^A49S): 0.0302 ± 0.0026 µM
- susceptibility of DHA-resistant clones compared with WT Dd2 [1]: modestly resistant
- EC50 (Dd2β6^A117D): 0.0279 ± 0.011 µM
- degradation of β-casein by i-20S/PA28α, dialyzed set (i-20S/PA28α): unimpeded degradation of β-casein
- EC50 (Pf Dd2^WT): 0.0437 ± 0.0127 µM
- IC50 (human i-20S β5i): > 100 µM
- activity against human proteasomes (human i-20S β5i; hu i-20S): inactive
- parasite regrowth after pulse [2]: re-established normal growth
- EC50 (HepG2 cells): > 100 µM

Structure (SMILES): C[C@@H]1CC[C@H]2[C@@H](C)C(=O)O[C@@H]3O[C@@]4(C)CC[C@@H]1[C@]32OO4 [ART, artemisinin, reference compound]
- labeling of parasite proteins and peptides [3]: minimal labeling of proteins and peptides
- mice with positive blood smear on day 6 [4]: 20%
- mice with positive blood smear on day 8 [4]: 40%
- mice with positive blood smear on day 10 [4]: 100%

Structure (SMILES): C[C@H]1[C@@H](CC(=O)NCC(=O)N[C@@H](CC(=O)NC(C)(C)C)C(=O)NCCNC(=O)c2cc(-c3ccccc3F)ccc2F)O[C@@H]2O[C@@]3(C)CC[C@H]4[C@H](C)CC[C@@H]1[C@@]24OO3 [ATZ2, (S)-N4-(tert-butyl)-N1-(2-(2′,4-difluoro-[1,1′-biphenyl]-3-carboxamido)ethyl)-2-(2-(2-((3R,5aS,6R,8aS,9R,10R,12R,12aR)-3,6,9-trimethyldecahydro-12H-3,12-epoxy[1,2]dioxepino[4,3-i]isochromen-10-yl)acetamido)acetamido)succinamide]
- IC50 (human c-20S β5c): 0.21 ± 0.04 µM
- IC50 (Pf20S β5): 0.0029 ± 0.0006 µM
- activity against Pf20S (Pf20S β5): potency comparable with that of PI01
- fold improvement over PI01 against Dd2β5^A49S (Dd2β5^A49S): > 100 fold
- fold more resistant / reduced potency, Dd2β5^A49S versus parental Dd2 (Dd2β5^A49S): ≤ 3.6 fold
- EC50 (Dd2β5^A49S): 0.0109 ± 0.0026 µM
- fold improvement over PI01 against Dd2β6^A117D (Dd2β6^A117D): ≥ 5 fold
- fold more resistant / reduced potency, Dd2β6^A117D versus parental Dd2 (Dd2β6^A117D): ≤ 2.9 fold
- EC50 (Dd2β6^A117D): 0.0044 ± 0.0011 µM
- degradation of β-casein by i-20S/PA28α, non-dialyzed control (i-20S/PA28α): inhibited the degradation of β-casein
- times more potent than ART1 against Dd2 (Pf Dd2^WT; EC50 ratio): 10 times
- EC50 (Pf Dd2^WT): 0.003 ± 0.0006 µM
- IC50 (human i-20S β5i): 0.073 ± 0.019 µM

Structure (SMILES): C[C@H]1[C@@H](CC(=O)N[C@@H](CCCN=[N+]=[N-])C(=O)N[C@@H](CC(=O)NC(C)(C)C)C(=O)NCCNC(=O)c2cc(-c3ccccc3F)ccc2F)O[C@@H]2O[C@@]3(C)CC[C@H]4[C@H](C)CC[C@@H]1[C@@]24OO3 [ATZ-P1, (S)-2-((S)-5-azido-2-(2-((3R,5aS,6R,8aS,9R,10R,12R,12aR)-3,6,9-trimethyldecahydro-12H-3,12-epoxy[1,2]dioxepino[4,3-i]isochromen-10-yl)acetamido)pentanamido)-N^4-(tert-butyl)-N^1-(2-(2′,4-difluoro-[1,1′-biphenyl]-3-carboxamido)ethyl)succinimide]
- activity against Pf20S (Pf20S β5): highly potent inhibitors
- inhibition of Pf growth (Pf Dd2^WT): highly potent inhibitors
- labeling of parasite proteins and peptides [3]: substantial labeling of proteins and peptides

Structure (SMILES): C[C@H]1[C@@H](O)O[C@@H]2O[C@@]3(C)CC[C@H]4[C@H](C)CC[C@@H]1[C@@]24OO3 [DHA, dihydroartemisinin, reference compound]
- susceptibility of DHA-resistant clones compared with WT Dd2 [1]: highly resistant
- parasite regrowth after pulse [2]: re-established normal growth

Structure (SMILES): CC(C)(C)NC(=O)C[C@H](NC(=O)CCCNC(=O)OC(C)(C)C)C(=O)NCCNC(=O)c1cc(-c2ccccc2F)ccc1F [PI01, tert-butyl (S)-(4-((4-(tert-butylamino)-1-((2-(2′,4-difluoro-[1,1′-biphenyl]-3-carboxamido)ethyl)amino)-1,4-dioxobutan-2-yl)amino)-4-oxobutyl)carbamate]
- IC50 (human c-20S β5c): 2 µM
- fold less active on hu c-20S than on Pf20S (human c-20S β5c; ratio of IC50 values): ~300 fold
- IC50 (Pf20S β5): 0.006 ± 0.0008 µM
- fold more resistant / reduced potency, Dd2β5^A49S versus parental Dd2 (Dd2β5^A49S): > 370 fold
- EC50 (Dd2β5^A49S): > 2.77 µM
- fold more resistant / reduced potency, Dd2β6^A117D versus parental Dd2 (Dd2β6^A117D): 16 fold
- EC50 (Dd2β6^A117D): 0.121 ± 0.02 µM
- degradation of β-casein by i-20S/PA28α, non-dialyzed control (i-20S/PA28α): inhibited the degradation of β-casein
- degradation of β-casein by i-20S/PA28α, dialyzed set (i-20S/PA28α): unimpeded degradation of β-casein
- EC50 (Pf Dd2^WT): 0.0074 ± 0.0002 µM
- blocking of MV151 labeling of β5 (Pf20Sβ5^A49S): prevented PI01 and ATZ4 from inhibiting
- blocking of MV151 labeling of β5 (Pf20Sβ6^A117D): prevented PI01 and ATZ4 from inhibiting
- blocking of MV151 labeling of β5 [5]: dose dependently blocked labeling of β5
- IC50 (human i-20S β5i): 0.2 ± 0.046 µM
- fold less active on hu i-20S than on Pf20S (human i-20S β5i; ratio of IC50 values): ~ 30 fold
- parasite regrowth after pulse [2]: re-established normal growth
- EC50 (HepG2 cells): > 100 µM

Structure (SMILES): CCN(CC)CCCC(C)Nc1ccnc2cc(Cl)ccc12 (stereo not shown) [chloroquine, reference compound]
- parasite load (P. berghei ANKA lux): below the limit of detection

Structure (SMILES): C[C@H]1[C@@H](CC(=O)N[C@@H](CCCN=[N+]=[N-])C(=O)N[C@@H](CC(=O)NC(C)(C)C)C(=O)NCCNC(=O)c2cc(-c3ccccc3F)ccc2F)O[C@@H]2O[C@@]3(C)CC[C@H]4[C@H](C)CC[C@@H]1[C@@]24O3 [deoxy-ATZ-P1, (S)-2-((S)-5-azido-2-(2-((2R,3R,3aS,3a^1R,6R,6aS,9S,10aR)-3,6,9-trimethyldecahydro-10aH-3a^1,9-epoxyoxepino[4,3,2-ij]isochromen-2-yl)acetamido)pentanamido)-N^4-(tert-butyl)-N^1-(2-(2′,4-difluoro-[1,1′-biphenyl]-3-carboxamido)ethyl)succinamide]
- activity against Pf20S (Pf20S β5): highly potent inhibitors
- inhibition of Pf growth (Pf Dd2^WT): highly potent inhibitors
- labeling of parasite proteins and peptides [3]: minimal labeling of proteins and peptides
